Measurements taken from ChEMBL document CHEMBL1154457, “Synthesis, anti-tubercular activity and 3D-QSAR study of coumarin-4-acetic acid benzylidene hydrazides” (2008).

Key:
[1] = test system: Mycobacterium tuberculosis; assay: Antitubercular activity against Mycobacterium tuberculosis H37Rv at 6.25 ug/mL after 5 to 8 days; type: functional
Procedure, shortened: (§1)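 Inoculum diluted to reach growth index 999 in 5 days. Compound added from DMSO stock to 4 ml radiometric 7H12 (BACTEC-12B) broth; DMSO-only controls. Incubated at 37 °C, GI read daily until control reached 999. %inhibition = (1 − GI test/GI control) × 100.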

[2] = test system: Mycobacterium tuberculosis; assay: Antitubercular activity against Mycobacterium tuberculosis H37Rv at 12.5 ug/mL after 5 to 8 days; type: functional; procedure, shortened: as §1

COc1ccc(/C=N/NC(=O)Cc2cc(=O)oc3ccc(C)cc23)cc1OC
inhibition at 6.25 µg/mL [1]: 29%

Cc1ccc2oc(=O)cc(CC(=O)N/N=C/c3ccccc3O)c2c1
inhibition at 6.25 µg/mL [1]: 55%

Cc1ccc2oc(=O)cc(CC(=O)N/N=C/c3ccc(F)cc3)c2c1
inhibition at 6.25 µg/mL [1]: 26%

Cc1ccc(C)c2c(CC(=O)N/N=C/c3ccccc3[N+](=O)[O-])cc(=O)oc12
inhibition at 12.5 µg/mL [2]: 65%

Cc1ccc(C)c2c(CC(=O)N/N=C/c3cccc([N+](=O)[O-])c3)cc(=O)oc12
inhibition at 12.5 µg/mL [2]: 39%

O=C(Cc1cc(=O)oc2cc(O)ccc12)N/N=C/c1cccc([N+](=O)[O-])c1
inhibition at 6.25 µg/mL [1]: 93%

Cc1ccc(C)c2c(CC(=O)N/N=C/c3ccc(N(C)C)cc3)cc(=O)oc12
inhibition at 12.5 µg/mL [2]: 7%

Cc1ccc2oc(=O)cc(CC(=O)N/N=C/c3cccc(Cl)c3)c2c1
inhibition at 6.25 µg/mL [1]: 21%

Cc1cc2oc(=O)cc(CC(=O)N/N=C/c3ccccc3[N+](=O)[O-])c2cc1C
inhibition at 12.5 µg/mL [2]: 11%

Cc1ccc(C)c2c(CC(=O)N/N=C/c3ccccc3)cc(=O)oc12
inhibition at 12.5 µg/mL [2]: 70%

Cc1cc2oc(=O)cc(CC(=O)N/N=C/c3ccc(Cl)cc3)c2cc1C
inhibition at 12.5 µg/mL [2]: 32%

COc1ccc(/C=N/NC(=O)Cc2cc(=O)oc3ccc(C)cc23)cc1
inhibition at 6.25 µg/mL [1]: 33%

Cc1cc2oc(=O)cc(CC(=O)N/N=C/c3cccc([N+](=O)[O-])c3)c2cc1C
inhibition at 12.5 µg/mL [2]: 31%

Cc1ccc2oc(=O)cc(CC(=O)N/N=C/c3ccc(Cl)cc3)c2c1
inhibition at 6.25 µg/mL [1]: 19%

COc1cc(/C=N/NC(=O)Cc2cc(=O)oc3ccc(C)cc23)cc(OC)c1OC
inhibition at 6.25 µg/mL [1]: 34%

Cc1ccc2oc(=O)cc(CC(=O)N/N=C/c3ccccc3)c2c1
inhibition at 6.25 µg/mL [1]: 34%

Cc1cc2oc(=O)cc(CC(=O)N/N=C/c3ccccc3Cl)c2cc1C
inhibition at 12.5 µg/mL [2]: 17%

Cc1ccc2oc(=O)cc(CC(=O)N/N=C/c3cccc([N+](=O)[O-])c3)c2c1
inhibition at 6.25 µg/mL [1]: 19%

COc1ccccc1/C=N/NC(=O)Cc1cc(=O)oc2c(C)ccc(C)c12
inhibition at 12.5 µg/mL [2]: 54%

Cc1ccc(C)c2c(CC(=O)N/N=C/c3ccc(Cl)cc3)cc(=O)oc12
inhibition at 12.5 µg/mL [2]: 62%

COc1cc(/C=N/NC(=O)Cc2cc(=O)oc3c(C)ccc(C)c23)cc(OC)c1OC
inhibition at 12.5 µg/mL [2]: 52%

Cc1ccc2oc(=O)cc(CC(=O)N/N=C/c3ccccc3Cl)c2c1
inhibition at 6.25 µg/mL [1]: 34%

COc1cccc(/C=N/NC(=O)Cc2cc(=O)oc3ccc(C)cc23)c1
inhibition at 6.25 µg/mL [1]: 19%

Cc1ccc(C)c2c(CC(=O)N/N=C/c3ccccc3Cl)cc(=O)oc12
inhibition at 12.5 µg/mL [2]: 48%

CSc1ccc(/C=N/NC(=O)Cc2cc(=O)oc3cc(C)c(C)cc23)cc1
inhibition at 12.5 µg/mL [2]: 6%
